# According to publication PMC3529145 (Bioconjugate chemistry, 2012):
# No end group written: not given here.
# Tests used:
# Format in all cases: in vivo, mouse
# PC-3 tumor = experiment: Small-animal PET imaging, PC-3 tumor xenograft; conditions: PET ROI analysis, i.v. tail vein, dual tumor bearing mice n = 4
# Summary of the method: (§1)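 Male athymic nude mice carried LNCaP (right shoulder, implanted 14 days earlier) and PC-3 (left shoulder) xenografts, each 100–200 mm3 (n = 4). Dosing was by tail vein: 160–170 μCi of labelled peptide in 200 μL 3% EtOH/saline, or 260 μCi of control peptide in 200 μL PBS. Static 15-min microPET scans were taken at 2 and 4 h under isoflurane. Decay-corrected ROI values were expressed as %ID/g by phantom calibration.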
# LNCaP tumors = experiment: Postmortem biodistribution, LNCaP tumor uptake and tumor-to-tissue ratios; conditions: for LNCaP Tumor/kidney ratio: biodistribution
# LNCaP tumor = experiment: Small-animal PET imaging, LNCaP tumor xenograft; conditions: for radioactivity accumulation in LNCaP tumor (PET): PET ROI analysis, i.v. tail vein, dual tumor bearing mice n = 4
# Summary of the method: as §1
substance,measurement,setting,value
ACEQNPIYWARYADWLFTTPLLLLDLALLVDADEGTG-CO2H [[^18F]-4a],radioactivity accumulation in PC-3 tumor (PET),PC-3 tumor; 2 h p.i.,4.2 ± 0.4 %ID/g
same,radioactivity accumulation in PC-3 tumor (PET),PC-3 tumor; 4 h p.i.,5.4 ± 0.5 %ID/g
same,LNCaP Tumor/kidney ratio,LNCaP tumors; 2 h p.i.,0.3
same,LNCaP Tumor/kidney ratio,LNCaP tumors; 4 h p.i.,0.3
same,LNCaP Tumor/liver ratio,"LNCaP tumors; mouse, in vivo",0.2
same,radioactivity accumulation in LNCaP tumor (PET),LNCaP tumor; 2 h p.i.,8.3 ± 1.5 %ID/g
same,radioactivity accumulation in LNCaP tumor (PET),LNCaP tumor; 4 h p.i.,8.5 ± 1.3 %ID/g
ACEQNPIYWARYAKWLFTTPLLLLKLALLVDADEGTG-OH [[^18F]-5],LNCaP Tumor/kidney ratio,LNCaP tumors; 2 h p.i.,0.4
same,LNCaP Tumor/blood ratio,"LNCaP tumors; mouse, in vivo",0.1
same,LNCaP Tumor/liver ratio,"LNCaP tumors; mouse, in vivo",0.2
same,LNCaP Tumor/muscle ratio,"LNCaP tumors; mouse, in vivo",0.4
same,tumor accumulation observed by PET (in words),"LNCaP tumor; PET images of mice bearing LNCaP and PC-3 tumors, negative control",lack of any tumor accumulation
